High-throughput results from PubChem BioAssay.
In the library only some 2.6% were active in any assay of this set; here they are far more common.
5HT1a antag = human 5-HT1a receptor antagonists, primary screen, cell-based, CHO, Ga15 NFAT-bla reporter; 5-hydroxytryptamine receptor 1A (Homo sapiens), P08908; CHO 5-HT1a Ga15 NFAT-bla reporter, antagonist mode; inhibition, % at 10 µM; 62,000 tested, 0.68% active; AID 612, 2007;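 active = inhibition above the mean of all tested compounds plus 3 SD, cut at about 43% in these data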;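 also: receptor stimulated by 5-CT agonist at 100 nM near EC80; beta-lactamase reporter measured by ratiometric fluorescence of a cleavable substrate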
S1P3 ag = human S1P3 receptor agonists, primary screen, cell-based, primary and confirmation, NFAT-BLA reporter | activation, % at 4.5 µM | S1P3 NFAT-BLA reporter cells, agonism, FRET ratio; relative to 1 µM S1P, basal subtracted | Sphingosine 1-phosphate receptor 3 (Homo sapiens), Q99500 | AID 373, 2006 | 60,000 tested, 0.1% active;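 active = activation above the screen-wide mean plus 3 SD, cut at about 4.5% in these data, passing the limit was not always enough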
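Measure – % activation relative to 1 µM S1P (100%), per plate · System – stable CHO line with human S1P3, Gα16, NFAT-BLA reporter · Timing – cells plated overnight, compound 4 h 37 °C, substrate 2 h RT · Technique – fluorescent BLA substrate, ex 405 nm, em 460/535 nm ratio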
5HT1E ag = 5-HT1E receptor agonists, primary screen, cell-based, HTS; 65,000 tested, 0.69% active; activation, % at 6 µM; 5-hydroxytryptamine receptor 1E (Homo sapiens), P28566; CHO 5-HT1E Ga15 NFAT-bla reporter, FRET; 0% DMSO wells, 100% control agonist wells;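 active = activation above a set limit, the screen-wide mean activation plus 3 SD, cut at about 8.5% in these data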;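 also: 100% = positive control agonist at 1 µM giving full maximal response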
E coli RNAP = E. coli RNAP inhibitors, biochemical; DNA-directed RNA polymerase subunit beta (Escherichia coli (strain K12)), P0A8V2; E. coli RNA polymerase, fluorescence transcription assay; inhibition, %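 (tested at 10 µM)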; 62,000 tested, 0.2% active; AID 559, 2006; in the data active = inhibition above about 20%;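 also: 0% = enzyme without compound and 100% = no enzyme blank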
HTR1A agonist = human 5-HT1a receptor agonists, primary screen, cell-based, CHO, Ga15 NFAT-bla reporter; 5-hydroxytryptamine receptor 1A (Homo sapiens), P08908; CHO 5-HT1a Ga15 NFAT-bla reporter, FRET ratio; 0% basal, 100% maximal reference agonist; activation, % at 10 µM; 65,000 tested, 0.56% active; AID 567, 2006;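 active = activation above the screen-wide mean activation plus 3 SD, cut at about 19% in these data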;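 also: 0% = DMSO wells and 100% = 5-CT at EC100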
5HT1E antag = 5-HT1E receptor antagonists, primary screen, cell-based, HTS; CHO 5-HT1E Ga15 NFAT-bla reporter, FRET, antagonist; inhibition, % at 6 µM; 65,000 tested, 0.99% active;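 active = inhibition above a set limit, the mean inhibition across every tested compound plus 3 SD, cut at about 29% in these data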;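 also: signal is the 460 over 535 nm emission ratio of beta-lactamase substrate; 0% = agonist plus DMSO wells and 100% = wells without agonist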
* hit, by the source's call.

For CCCCS(=O)(=O)/C=C\C=C/S(=O)(=O)CCCC the results were 5HT1a antag 102.0*, 5HT1E ag -1.6, E coli RNAP -0.5, HTR1A agonist -8.8 and 5HT1E antag 107.3*.
For CCN(CCCc1ccccc1)CCCc1ccccc1 the results were S1P3 ag -3.1, 5HT1E ag 30.8*, E coli RNAP -0.7, HTR1A agonist 0.4 and 5HT1E antag 4.7.
Screening O=C(Nc1ccc(Cl)cc1)N1CCC(c2nc(-c3ccc(F)cc3)no2)CC1 returned 5HT1a antag 47.4*, S1P3 ag -0.9, 5HT1E ag -0.5, E coli RNAP 1.4, HTR1A agonist -1.9 and 5HT1E antag 22.4.
CCOc1ccc(-c2nc(-c3ccc(OC)cc3)no2)cc1OCC was read as 5HT1a antag -4.5, S1P3 ag 0.5, 5HT1E ag 0.3, E coli RNAP -0.5, HTR1A agonist -4.4 and 5HT1E antag -3.4.
Screening CCCCCCC(=O)N(O)C1CC(=O)N(Cc2ccccc2)C1=O (centres undefined) returned 5HT1a antag 29.5, S1P3 ag -1.9, 5HT1E ag -0.7, E coli RNAP 2.7, HTR1A agonist -6.8 and 5HT1E antag 30.5*.
Screening CS(=O)(=O)N(CC(=O)N1CCN(c2ccccc2)CC1)C1CCCCC1 returned 5HT1a antag -6.6, S1P3 ag -0.7, 5HT1E ag 0.7, E coli RNAP 3.5, HTR1A agonist -0.1 and 5HT1E antag 0.6.
Screening Cc1cccc(N2CCN(c3nc4ccccc4n4cnnc34)CC2)c1C returned 5HT1a antag -9.9, S1P3 ag -0.7, 5HT1E ag 0.1, E coli RNAP 5.4, HTR1A agonist -0.2 and 5HT1E antag -12.1.
Screening O=C(CCn1c(=O)sc2ccccc21)NCc1cccs1 returned 5HT1a antag 10.0, 5HT1E ag -2.0, HTR1A agonist 74.0* and 5HT1E antag 12.8.
COc1ccc(CCn2c(=S)[nH]c3cc(C(=O)NCc4ccco4)ccc3c2=O)cc1OC was read as 5HT1a antag 3.1, S1P3 ag -1.3, 5HT1E ag 3.0, E coli RNAP 6.4, HTR1A agonist 0.7 and 5HT1E antag 0.1.
`CC(C)N1CC=C2C(C#N)=C(N)C(C#N)(C#N)C(c3ccccc3)C2C1` (centres undefined) gave S1P3 ag 5.0, 5HT1E ag 3.8, E coli RNAP 0.1, HTR1A agonist 25.8* and 5HT1E antag 1.6.
For CCc1nnc(NC(=O)CSc2nnc(COc3ccccc3C)o2)s1 the results were 5HT1a antag -5.7, S1P3 ag -0.7, 5HT1E ag 8.9*, E coli RNAP 7.5, HTR1A agonist 0.7 and 5HT1E antag 5.5.
Cc1ccc(C(C)C)c(OCc2nc(-c3nonc3N)no2)c1 was read as 5HT1a antag -22.5, S1P3 ag 17.1*, 5HT1E ag 0.3, E coli RNAP 7.3, HTR1A agonist 1.3 and 5HT1E antag 22.2.
CCCCCc1nnc(NC(=O)Cc2cccs2)s1 was read as 5HT1a antag 11.5, S1P3 ag -1.0, 5HT1E ag -0.5, E coli RNAP 11.5, HTR1A agonist 3.0 and 5HT1E antag 4.0.
Screening CN1CCN2c3ccccc3Cc3ccccc3C2C1 (centres undefined) returned S1P3 ag -1.1, 5HT1E ag 86.5*, E coli RNAP 13.2, HTR1A agonist -0.4 and 5HT1E antag 4.7.
Screening CCn1nnc(-c2ccccc2NC(=O)c2cc(OC)c(OC)c(OC)c2)n1 returned 5HT1a antag 3.3, S1P3 ag -0.2, 5HT1E ag 1.2, E coli RNAP 7.6, HTR1A agonist 0.7 and 5HT1E antag 31.1*.
Screening COc1cc2nc3c4ccccc4n(CC#N)c3nc2cc1OC returned 5HT1a antag -10.8, S1P3 ag 0.9, 5HT1E ag 2.3, E coli RNAP 7.5, HTR1A agonist -1.7 and 5HT1E antag 4.6.
`CCOc1ccccc1CN(CCc1ccc2c(c1)OCO2)Cc1ccccn1` gave 5HT1a antag 48.4*, S1P3 ag -1.0, 5HT1E ag -0.7, E coli RNAP 9.4, HTR1A agonist 0.9 and 5HT1E antag 1.9.
For CCNc1nc(NC(C)(C)C)nc(N(C#N)CC)n1 the results were 5HT1a antag -6.7, S1P3 ag 1.3, 5HT1E ag 0.4, E coli RNAP -9.9, HTR1A agonist 2.2 and 5HT1E antag 29.0*.
O=S(=O)(Cc1ccccc1)N1CCCC1 was read as 5HT1a antag 10.9, S1P3 ag -1.1, 5HT1E ag -0.1, HTR1A agonist -1.7 and 5HT1E antag 0.3.
`CCNc1ccc(S(=O)(=O)C(F)(F)F)cc1NC(=O)C12CCC(CC1)C2` gave 5HT1a antag 9.9, S1P3 ag -0.7, 5HT1E ag 2.0, E coli RNAP 5.2, HTR1A agonist -1.7 and 5HT1E antag -8.4.
`CCOC(=O)N1CCN(c2nc(C)cc(C(F)(F)F)n2)CC1` gave 5HT1a antag 1.1, 5HT1E ag 0.0, E coli RNAP 6.6, HTR1A agonist -1.1 and 5HT1E antag -5.6.
`COC(=O)NCCOc1cc(C)ccc1C` gave 5HT1a antag 7.8, S1P3 ag -0.7, 5HT1E ag -0.6, E coli RNAP 8.0, HTR1A agonist -1.6 and 5HT1E antag -2.1.
Screening Cc1cccc(N2CCN(C(=O)COc3cc(=O)n(C)c4ccccc34)CC2)c1C returned 5HT1a antag -12.8, S1P3 ag -1.0, 5HT1E ag 12.7*, E coli RNAP 6.2, HTR1A agonist -2.2 and 5HT1E antag -0.4.
O=C(CSc1ncccc1-c1nc2ccccc2[nH]1)N1CCN(c2ccccc2F)CC1 was read as 5HT1a antag 18.5, S1P3 ag -0.1, 5HT1E ag 8.7*, E coli RNAP -12.1, HTR1A agonist 3.3 and 5HT1E antag 6.3.
For c1ccc(CC2CCN(c3nnnn3-c3ccccc3)CC2)cc1 the results were 5HT1a antag 7.8, S1P3 ag -1.0, 5HT1E ag -0.8, E coli RNAP 8.8, HTR1A agonist -0.8 and 5HT1E antag 32.4*.
